Legend:
Stromelysin-1 [1] = target: T1, Stromelysin-1 (Homo sapiens, UniProt P08254); assay: Inhibition of human MMP3 catalytic domain at 50 uM after 1 hr by fluorescent substrate assay
In short: (§1)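 Single-concentration screen: each inhibitor tested at 50 µM against recombinant human MMP catalytic domain (MMP-1, MMP-2 or MMP-3) in a fluorescent substrate assay, with activity reported as percent inhibition.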

[2] = target: T2, 72 kDa type IV collagenase (Homo sapiens, UniProt P08253); assay: Inhibition of human MMP2 catalytic domain at 50 uM after 1 hr by fluorescent substrate assay; in short: as §1
Target sequence in this assay (P08253 110-660 limits assumed): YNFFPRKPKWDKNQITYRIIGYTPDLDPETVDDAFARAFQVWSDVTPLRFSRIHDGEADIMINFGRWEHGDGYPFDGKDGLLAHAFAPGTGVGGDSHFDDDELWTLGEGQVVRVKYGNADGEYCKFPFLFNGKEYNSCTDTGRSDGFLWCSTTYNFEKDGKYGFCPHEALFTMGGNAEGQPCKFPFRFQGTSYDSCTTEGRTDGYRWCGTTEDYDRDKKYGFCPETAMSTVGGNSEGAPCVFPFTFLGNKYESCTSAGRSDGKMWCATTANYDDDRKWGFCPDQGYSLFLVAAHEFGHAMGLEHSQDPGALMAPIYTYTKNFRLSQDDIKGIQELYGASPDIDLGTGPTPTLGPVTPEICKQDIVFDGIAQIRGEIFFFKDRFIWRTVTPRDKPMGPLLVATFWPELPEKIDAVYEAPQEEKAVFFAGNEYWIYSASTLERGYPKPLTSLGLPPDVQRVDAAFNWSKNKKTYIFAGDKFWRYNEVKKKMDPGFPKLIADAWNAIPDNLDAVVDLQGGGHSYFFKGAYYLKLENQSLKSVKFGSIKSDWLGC

[3] = target: T3, Interstitial collagenase (Homo sapiens) (UniProt P03956); assay: Inhibition of human MMP1 catalytic domain at 50 uM after 1 hr by fluorescent substrate assay; in short: as §1
T3 sequence (whole entry): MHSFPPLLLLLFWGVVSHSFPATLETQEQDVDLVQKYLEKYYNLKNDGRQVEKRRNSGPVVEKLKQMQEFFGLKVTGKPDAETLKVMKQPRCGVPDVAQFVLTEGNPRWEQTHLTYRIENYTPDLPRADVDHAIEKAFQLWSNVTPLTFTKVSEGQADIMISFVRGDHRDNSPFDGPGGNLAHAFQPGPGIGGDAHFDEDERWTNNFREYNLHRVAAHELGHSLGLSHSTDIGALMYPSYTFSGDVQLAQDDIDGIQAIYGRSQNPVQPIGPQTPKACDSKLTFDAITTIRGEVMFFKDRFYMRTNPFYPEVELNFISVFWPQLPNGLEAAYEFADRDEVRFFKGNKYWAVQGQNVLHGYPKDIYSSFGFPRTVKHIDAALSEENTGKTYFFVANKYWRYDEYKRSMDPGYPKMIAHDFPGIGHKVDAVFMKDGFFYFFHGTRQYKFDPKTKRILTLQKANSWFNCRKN

Stromelysin-1 [4] = target: T1, Stromelysin-1; assay: Inhibition of human MMP3 catalytic domain by fluorescent substrate assay
In short: (§2)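 IC50 against human MMP catalytic domain (MMP-1, MMP-2 or MMP-3) from a fluorescent substrate assay. It was determined only for inhibitors showing relatively strong inhibition in the 50 µM screen.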

[5] = target: T2, 72 kDa type IV collagenase; assay: Inhibition of human MMP2 catalytic domain by fluorescent substrate assay; in short: as §2
Target sequence in this assay (P08253 whole entry, the tested form may be a part): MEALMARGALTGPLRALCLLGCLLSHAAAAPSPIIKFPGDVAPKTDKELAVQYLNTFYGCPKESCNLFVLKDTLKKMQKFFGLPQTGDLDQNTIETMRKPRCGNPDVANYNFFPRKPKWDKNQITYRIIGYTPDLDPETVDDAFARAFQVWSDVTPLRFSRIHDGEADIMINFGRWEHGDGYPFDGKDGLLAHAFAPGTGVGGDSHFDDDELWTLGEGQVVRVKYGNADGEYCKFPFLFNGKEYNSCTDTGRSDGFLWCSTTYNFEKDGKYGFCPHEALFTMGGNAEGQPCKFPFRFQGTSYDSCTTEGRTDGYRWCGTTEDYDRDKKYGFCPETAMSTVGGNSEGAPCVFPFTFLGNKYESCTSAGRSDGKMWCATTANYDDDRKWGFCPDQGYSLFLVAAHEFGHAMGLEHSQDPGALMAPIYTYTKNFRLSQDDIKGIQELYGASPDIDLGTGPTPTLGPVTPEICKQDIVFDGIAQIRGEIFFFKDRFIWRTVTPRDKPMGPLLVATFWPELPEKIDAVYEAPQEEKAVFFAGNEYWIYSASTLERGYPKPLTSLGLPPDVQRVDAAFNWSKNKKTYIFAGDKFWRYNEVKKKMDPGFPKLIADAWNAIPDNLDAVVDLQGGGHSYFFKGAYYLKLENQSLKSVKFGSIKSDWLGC

Interstitial collagenase = target: T4, Interstitial collagenase (Homo sapiens, UniProt P03956); assay: Inhibition of human MMP1 catalytic domain by fluorescent substrate assay; in short: as §2
T4 sequence (P03956 whole entry): T3 sequence (whole entry)

T1 sequence (P08254 whole entry, the tested form may be a part): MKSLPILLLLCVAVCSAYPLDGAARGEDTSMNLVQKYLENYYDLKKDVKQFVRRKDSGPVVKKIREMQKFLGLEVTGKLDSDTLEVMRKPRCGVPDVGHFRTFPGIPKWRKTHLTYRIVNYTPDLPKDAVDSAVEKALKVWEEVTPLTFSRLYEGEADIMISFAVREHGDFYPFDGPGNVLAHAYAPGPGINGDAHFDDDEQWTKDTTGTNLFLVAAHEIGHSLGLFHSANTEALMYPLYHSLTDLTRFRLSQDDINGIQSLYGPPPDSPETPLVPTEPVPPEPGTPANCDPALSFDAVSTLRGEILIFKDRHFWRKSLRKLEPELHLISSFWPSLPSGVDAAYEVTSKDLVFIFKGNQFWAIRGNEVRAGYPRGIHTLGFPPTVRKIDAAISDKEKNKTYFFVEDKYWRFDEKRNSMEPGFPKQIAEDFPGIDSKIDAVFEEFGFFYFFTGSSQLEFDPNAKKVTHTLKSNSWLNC

## Cc1cc(=O)c(O)c(COCc2ccc(-c3ccccc3)cc2)o1
Stromelysin-1 [1]
  inhibition: 26%
[2]
  inhibition: 15%
[3]
  inhibition: 21%

## Cc1cc(=O)c(O)c(C(=O)NCc2ccc(O)cc2)o1
Stromelysin-1 [1]
  inhibition: 94%
[2]
  inhibition: 25%
[3]
  inhibition: 66%
Stromelysin-1 [4]
  IC50: 3.7 µM

## Cc1occ(O)c(=O)c1C(=O)NCc1ccc(O)cc1
Stromelysin-1 [1]
  inhibition: 32%
[2]
  inhibition: 24%
[3]
  inhibition: 17%

## Cc1cc(=O)c(O)c(CNCc2ccc(-c3ccccc3)cc2)o1
Stromelysin-1 [1]
  inhibition: 4%
[2]
  inhibition: 63%
[3]
  inhibition: 6%
[5]
  IC50: 37.7 µM

## O=C(NCc1ccc(-c2ccccc2)cc1)c1cc(=O)c(O)co1
Stromelysin-1 [1]
  inhibition: 44%
[2]
  inhibition: 14%
[3]
  inhibition: 12%

## Cc1occ(O)c(=S)c1C(=O)NCc1ccc(-c2ccccc2)cc1
Stromelysin-1 [1]
  inhibition: 45%
[2]
  inhibition: 94%
[3]
  inhibition: 52%
[5]
  IC50: 23 µM

## Cc1cc(=S)c(O)c(C(=O)NCc2ccc(-c3ccccc3)cc2)o1
Stromelysin-1 [4]
  IC50: 5.6 µM

## COc1ccc(CNC(=O)c2oc(C)cc(=S)c2O)cc1
Stromelysin-1 [1]
  inhibition: 97%
Interstitial collagenase
  IC50: 30 µM
[2]
  inhibition: 94%
[3]
  inhibition: 70%
Stromelysin-1 [4]
  IC50: 16.4 µM
[5]
  IC50: 19 µM

## Cc1cc(=O)c(O)c(C(=O)NCc2ccc(-c3ccccc3)cc2)o1
Interstitial collagenase
  IC50: > 50 µM

## COc1ccc(CNC(=O)c2cc(=S)c(O)co2)cc1
Stromelysin-1 [1]
  inhibition: 91%
[2]
  inhibition: 85%
[3]
  inhibition: 31%
Stromelysin-1 [4]
  IC50: 13.9 µM

## O=C(NCc1ccc(-c2ccccc2)cc1)c1cc(=S)c(O)co1
Stromelysin-1 [1]
  inhibition: 91%
Interstitial collagenase
  IC50: 44 µM
[2]
  inhibition: 98%
[3]
  inhibition: 62%
Stromelysin-1 [4]
  IC50: 13.3 µM
[5]
  IC50: 14.4 µM

## Cc1occ(O)c(=O)c1C(=O)NCc1ccc(-c2ccccc2)cc1
Stromelysin-1 [1]
  inhibition: 28%
[2]
  inhibition: 21%
[3]
  inhibition: 15%

## COc1ccc(CNC(=O)c2c(C)oc(CO)c(O)c2=O)cc1
Stromelysin-1 [1]
  inhibition: 32%
[2]
  inhibition: 24%
[3]
  inhibition: 18%

## COc1ccc(CNC(=O)c2c(C)occ(O)c2=O)cc1
Stromelysin-1 [1]
  inhibition: 18%
[2]
  inhibition: 33%
[3]
  inhibition: 15%

## COc1ccc(CNC(=O)c2oc(C)cc(=O)c2O)cc1
Stromelysin-1 [1]
  inhibition: 93%
[2]
  inhibition: 26%
[3]
  inhibition: 29%

## COc1ccc(CNC(=O)c2cc(=O)c(O)co2)cc1
Stromelysin-1 [1]
  inhibition: 22%
[2]
  inhibition: 11%
[3]
  inhibition: 16%

## CCOC(=O)c1c(C)oc(CNCc2ccc(-c3ccccc3)cc2)c(O)c1=O
Stromelysin-1 [1]
  inhibition: < 1%
[2]
  inhibition: 18%
[3]
  inhibition: 13%

## COc1ccc(CNC(=O)c2c(C)occ(O)c2=S)cc1
Stromelysin-1 [1]
  inhibition: 36%
[2]
  inhibition: 69%
[3]
  inhibition: 49%
[5]
  IC50: 30 µM
